Key:
[1] = Cmax in NMRI mouse at 10 mg/kg, ip measured up to 24 hrs by LC/MS/MS analysis; assay type: ADME, organism-based; parameters: route intraperitoneal, dose 10 mg/kg, time <=24; conditions: in vivo
Procedure, shortened: (§1)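 Female NMRI mice (n=3) dosed IP at a target of 10 mg/kg. Vehicle: 1% DMSO and 99% of a 20% Captisol solution in water. Drug levels measured in peripheral blood.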

[2] = AUC in NMRI mouse at 10 mg/kg, ip measured up to 24 hrs by LC/MS/MS analysis; assay type: ADME, organism-based; parameters: route intraperitoneal, dose 10 mg/kg, time <=24; conditions: in vivo; procedure, shortened: as §1
[3] = Intrinsic clearance in human liver microsomes by LC/MS/MS analysis; assay type: ADME, Microsome; conditions: read-out: CLH
[4] = Drug exposure in NMRI mouse blood at 10 mg/kg, ip measured after 4 hrs by LC/MS/MS analysis; assay type: ADME, organism-based; conditions: in vivo; procedure, shortened: as §1
[5] = Ratio of drug level in brain to plasma in NMRI mouse at 10 mg/kg, ip measured up to 24 hrs by LC/MS/MS analysis; assay type: ADME, organism-based; conditions: brain and plasma, read-out: BPR
[6] = Drug exposure in NMRI mouse brain at 10 mg/kg, ip measured after 4 hrs by LC/MS/MS analysis; assay type: ADME, organism-based; conditions: in vivo
[7] = 1-Octanol-aquoues buffer distribution coefficient, log D of compound at pH 7.4 by UPLC-MS based shake flask method; assay type: physicochemical; conditions: 1-octanol/aqueous buffer
[8] = Intrinsic clearance in Han Wistar rat hepatocytes assessed per million cells at 1 uM by LC/MS/MS analysis; assay type: ADME, cell-based, Hepatocyte; conditions: read-out: CLH
[9] = Tmax in NMRI mouse at 10 mg/kg, ip measured up to 24 hrs by LC/MS/MS analysis; assay type: ADME, organism-based; conditions: in vivo; procedure, shortened: as §1
[10] = Half life in NMRI mouse at 10 mg/kg, ip measured up to 24 hrs by LC/MS/MS analysis; assay type: ADME, organism-based; conditions: in vivo; procedure, shortened: as §1

Structure (SMILES)	Cmax [1]	AUC at 24 h [2]	microsomal CLint [3]	Drug uptake [4]	Kp at 24 h [5]	Drug uptake [6]	logD [7]	hepatocyte CLint at 1 µM [8]	Tmax [9]	half-life [10]
Cn1c(=O)n(-c2ccc(C(C)(C)C#N)cc2)c2c3cc(-c4cn[nH]c4)ccc3ncc21	570 ng/mL	920 ng·h/mL	38 µL/min/mg	Not Active	0.026	Not Active	3	7.9 µL/min/1e6 cells	30 min	78 min
Cn1c(=O)n(C2CCNCC2)c2c3cc(-c4cn[nH]c4)ccc3ncc21	–	–	3 µL/min/mg	–	–	–	0.1	1 µL/min/1e6 cells	–	–

Source: ChEMBL document CHEMBL4680062, “Structure-property studies of an imidazoquinoline chemotype with antitrypanosomal activity” (RSC Med Chem, 2020)
